Assay results published in ChEMBL document CHEMBL1121743, “Synthesis and antibacterial activity of 1-(arylamino)-1H-pyrroles and 4-(1H-pyrrol-1-ylimino)-2,5-cyclohexadienes” (1981).
Values after ≈ are worked out from the molar mass of the structure shown. Active and inactive are the calls of the source. No cut-off for these calls is given here.

How the values were obtained:
[1] = tested on: Proteus mirabilis; assay: Minimum inhibitory dilution of medicated rat urine tested in vitro for antibacterial activity against Proteus mirabilis; Less than 1:2; type: functional
[2] = tested on: Staphylococcus aureus; assay: In vitro minimum inhibitory concentration against Staphylococcus aureus; type: functional; conditions: Staphylococcus aureus; read-out: MIC
Procedure, shortened: (§1)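 Compounds were dissolved in water, or in water with the minimum DMSO needed to keep them in solution, and tested by an established dilution method. A ">" prefix means the DMSO solvent blank was inhibitory at that level.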

[3] = tested on: Proteus mirabilis; assay: In vitro minimum inhibitory concentration against Proteus mirabilis; type: functional; conditions: Proteus mirabilis; read-out: MIC; procedure, shortened: as §1
[4] = tested on: Staphylococcus aureus; assay: Minimum inhibitory dilution of medicated rat urine tested in vitro for antibacterial activity against Staphylococcus aureus; Less than 1:2; type: functional
[5] = tested on: Staphylococcus aureus; assay: Minimum inhibitory dilution of medicated rat urine tested in vitro for antibacterial activity against Staphylococcus aureus; Equal to 1:4; type: functional
[6] = tested on: Mus musculus; assay: Antitubercular activity (100 mg/kg) in the 31-day murine mice model; type: functional
Procedure, shortened: (§2)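 Female Swiss mice (14–16 g), 10 per treated group and 20 infected controls, were infected i.v. with 0.1 mL of a 2 mg/mL M. tuberculosis H37Rv suspension. Oral dosing was in 0.5 mL 1.0% gum tragacanth, starting day 3 post-infection, twice daily, 5 days/week for 4 weeks. Percent survival was recorded at day 31; active meant survival consistently >80%.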

[7] = tested on: Mus musculus; assay: Antitubercular activity (6.25 mg/kg) in the 31-day murine mice model; type: functional; procedure, shortened: as §2
[8] = tested on: Mus musculus; assay: Antitubercular activity (50 mg/kg) in the 31-day murine mice model; type: functional; procedure, shortened: as §2
[9] = tested on: Mus musculus; assay: Antitubercular activity (25 mg/kg) in the 31-day murine mice model; type: functional; procedure, shortened: as §2
[10] = tested on: Mus musculus; assay: Antitubercular activity (12.5 mg/kg) in the 31-day murine mice model; type: functional; procedure, shortened: as §2
[11] = tested on: Staphylococcus aureus; assay: Minimum inhibitory dilution of medicated rat urine tested in vitro for antibacterial activity against Staphylococcus aureus; Equal to 1:16; type: functional
[12] = tested on: Proteus mirabilis; assay: Minimum inhibitory dilution of medicated rat urine tested in vitro for antibacterial activity against Proteus mirabilis; Equal to 1:128; type: functional
Procedure, shortened: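 Female Sprague-Dawley rats (160–200 g), in groups of three, got 50 mg/kg orally in 1.0% gum tragacanth (1 mL/100 g), with a second 50 mg/kg dose 8 h later. Pooled 24-h urine was centrifuged, ultrafiltered and stored at −20 °C. It was serially diluted twofold in tryptose phosphate broth with inoculum (18-h culture at OD 0.1, then 1:250) and incubated 18 h at 37 °C. MID is the highest dilution without visible growth.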

[13] = tested on: Staphylococcus aureus; assay: Minimum inhibitory dilution of medicated rat urine tested in vitro for antibacterial activity against Staphylococcus aureus; Equal to 1:2; type: functional
[14] = tested on: Proteus mirabilis; assay: Minimum inhibitory dilution of medicated rat urine tested in vitro for antibacterial activity against Proteus mirabilis; Equal to 1:4; type: functional
[15] = tested on: Staphylococcus aureus; assay: Minimum inhibitory dilution of medicated rat urine tested in vitro for antibacterial activity against Staphylococcus aureus; Equal to 1:8; type: functional
[16] = tested on: Proteus mirabilis; assay: Minimum inhibitory dilution of medicated rat urine tested in vitro for antibacterial activity against Proteus mirabilis; Equal to 1:8; type: functional
[17] = tested on: Proteus mirabilis; assay: Minimum inhibitory dilution of medicated rat urine tested in vitro for antibacterial activity against Proteus mirabilis; Equal to 1:16; type: functional
[18] = tested on: Staphylococcus aureus; assay: Minimum inhibitory dilution of medicated rat urine tested in vitro for antibacterial activity against Staphylococcus aureus; Equal to 1:32; type: functional
[19] = tested on: Mus musculus; assay: Antitubercular activity (3.1 mg/kg) in the 31-day murine mice model; type: functional; procedure, shortened: as §2
[20] = tested on: Mus musculus; assay: Antitubercular activity (25 mg/kg) in the 31-day murine mice model; NA=Not active; type: functional, organism-based; procedure, shortened: as §2
[21] = tested on: Mus musculus; assay: Antitubercular activity (3.1 mg/kg) in the 31-day murine mice model; NA=Not active; type: functional, organism-based; procedure, shortened: as §2
[22] = tested on: Mus musculus; assay: Antitubercular activity (12.5 mg/kg) in the 31-day murine mice model; NA=Not active; type: functional, organism-based; procedure, shortened: as §2
[23] = tested on: Mus musculus; assay: Antitubercular activity (6.25 mg/kg) in the 31-day murine mice model; NA=Not active; type: functional, organism-based; procedure, shortened: as §2
[24] = tested on: Mus musculus; assay: Antitubercular activity (100 mg/kg) in the 31-day murine mice model; NA=Not active; type: functional, organism-based; procedure, shortened: as §2
[25] = tested on: Mus musculus; assay: Antitubercular activity (50 mg/kg) in the 31-day murine mice model; NA=Not active; type: functional, organism-based; procedure, shortened: as §2

Structure (SMILES)	MID [1]	MIC [2] [µg/mL]	MIC [3] [µg/mL]	MID [4]	further results
[N-]=[N+]=NC1=CC(=O)C=C/C1=N/n1cccc1	<0.5	125 (≈ 586 µM)	> 250	<0.5	–
CN(c1ccc(O)cc1)n1cccc1	<0.5	125 (≈ 664 µM)	> 250	<0.5	–
Oc1ccc(Nn2cccc2)c2ccccc12	< 0.5	≤ 7.8	62.5 (≈ 279 µM)	–	MID [5]: 0.25
CC(C)(C)C1=CC(=Nn2cccc2)C=C(C(C)(C)C)C1=O	<0.5	> 62.5	> 62.5	<0.5	–
c1ccn(Nc2ccc(Nn3cccc3)cc2)c1	<0.5	125 (≈ 525 µM)	> 250	<0.5	Survival [6]: 0%; Survival [7]: 0%; Survival [8]: 0%; Survival [9]: 40%; Survival [10]: 0%
CCn1cc(C(=O)O)c(=O)c2ccc(C)nc21 [NALIDIXIC ACID]	–	62.5 (≈ 269 µM)	15.6 (≈ 67.2 µM)	–	MID [11]: 0.0625; MID [12]: 0.00781
CN(C)C1=CC(=O)C=C/C1=N/n1cccc1	<0.5	62.5 (≈ 290 µM)	> 125	<0.5	–
CC1=CC(=N/n2cccc2)/C=CC/1=N/n1cccc1	<0.5	> 62.5	> 62.5	<0.5	–
O=Nc1ccc(Nn2cccc2)cc1	<0.5	125 (≈ 668 µM)	250 (≈ 1340 µM)	<0.5	–
Cc1ccc(C)n1N=C1C=CC(=O)C=C1	<0.5	≤ 7.8	62.5 (≈ 312 µM)	–	MID [13]: 0.5
CC(=O)Oc1ccc(Nn2cccc2)cc1	<0.5	> 62.5	> 62.5	–	MID [11]: 0.0625
NC1=CC(=O)C=C/C1=N/n1cccc1	–	15.6 (≈ 83.3 µM)	125 (≈ 668 µM)	–	MID [13]: 0.5; MID [14]: 0.25
Oc1ccc(Nn2cccc2)cc1O	<0.5	≤ 7.8	62.5 (≈ 329 µM)	–	MID [15]: 0.125
O=C(N[C@H](CO)[C@H](O)c1ccc([N+](=O)[O-])cc1)C(Cl)Cl [CHLORAMPHENICOL]	–	3.9 (≈ 12.1 µM)	> 62.5	–	MID [11]: 0.0625; MID [16]: 0.125
Oc1cccc(Nn2cccc2)c1	<0.5	62.5 (≈ 359 µM)	500 (≈ 2870 µM)	<0.5	–
COc1ccc(Nn2cccc2)cc1	–	> 125	> 125	–	MID [17]: 0.0625; MID [18]: 0.03125

Structure (SMILES)	MID [1]	MIC [2] [µg/mL]	MIC [3] [µg/mL]	MID [4]	further results
C1=CC(=Nn2cccc2)C=CC1=Nc1ccccc1	<0.5	> 62.5	> 62.5	<0.5	–
CC1=CC(=Nn2cccc2)C=C(C)C1=O	<0.5	31.3 (≈ 156 µM)	> 125	–	MID [5]: 0.25
C1=CC(=Nn2cccc2)C=CC1=Nn1cccc1	–	> 125	> 62.5	–	Survival [6]: 100%; MID [11]: 0.0625; MID [17]: 0.0625; Survival [7]: 80%; Survival [8]: 100%; Survival [9]: 100%; Survival [19]: 10%; Survival [10]: 100%
Oc1ccc(Nn2cccc2)c(Cl)c1	0.5	62.5 (≈ 300 µM)	> 125	<0.5	–
O=C1CN(/N=C/c2ccc([N+](=O)[O-])o2)C(=O)N1 [NITROFURANTOIN]	–	15.6 (≈ 65.5 µM)	> 62.5	–	MID [18]: 0.03125
NNC(=O)c1ccncc1 [ISONIAZID]	–	–	–	–	Survival [7]: 100%; Survival [19]: 100%; Survival [10]: 100%
O=C(O)c1cccn1Nc1ccc(O)cc1	–	500 (≈ 2290 µM)	500 (≈ 2290 µM)	–	MID [11]: 0.0625; MID [16]: 0.125
CC(=O)Oc1ccc(N(C(C)=O)n2cccc2)cc1	<0.5	> 250	> 125	–	MID [13]: 0.5; Survival [20]: inactive; Survival [21]: inactive; Survival [22]: inactive; Survival [23]: inactive; Survival [24]: inactive; Survival [25]: inactive
O=C1C=C/C(=N/n2cccc2)C(Cl)=C1	<0.5	31.3 (≈ 151 µM)	> 125	<0.5	–
O=C1C=CC(=Nn2cccc2)C=C1	–	≤ 7.8	62.5 (≈ 363 µM)	–	MID [18]: 0.03125; Survival [7]: 100%; Survival [8]: 100%; Survival [9]: 100%; MID [14]: 0.25; Survival [19]: 0%; Survival [10]: 100%
Cc1ccc(C)n1Nc1ccc(O)cc1	<0.5	≤ 7.8	15.6 (≈ 77.1 µM)	–	MID [5]: 0.25
O=C1C=C/C(=N/n2cccc2)c2ccccc21	<0.5	31.3 (≈ 141 µM)	> 62.5	–	MID [13]: 0.5
Cc1ccc(C(=O)Oc2ccc(N(C(=O)c3ccc(C)cc3)n3cccc3)cc2)cc1	<0.5	125 (≈ 305 µM)	> 62.5	<0.5	Survival [20]: inactive; Survival [21]: inactive; Survival [22]: inactive; Survival [23]: inactive; Survival [24]: inactive; Survival [25]: inactive
Oc1ccccc1Nn1cccc1	<0.5	≤ 7.8	15.6 (≈ 89.6 µM)	<0.5	–
c1ccc(Nc2ccc(Nn3cccc3)cc2)cc1	<0.5	31.3 (≈ 126 µM)	> 250	<0.5	–
Cc1ccc(C(=O)Oc2ccc(Nn3cccc3)cc2)cc1	< 0.5	> 250	> 250	–	Survival [20]: inactive; Survival [21]: inactive; Survival [22]: inactive; MID [5]: 0.25; Survival [23]: inactive; Survival [24]: inactive; Survival [25]: inactive
